Reference: ChEMBL document CHEMBL1132376, “Synthesis, structure-activity relationships, and RARgamma-ligand interactions of nitrogen heteroarotinoids” (J Med Chem, 1999)

Assays:
[1] = tested on: SW 954; assay: Percent of growth inhibition of Cell line SW954 (Vulvar) by the compound; assay type: functional, Homo sapiens
How it was run: (§1)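 Carcinoma cell lines were seeded at 2000–4000 cells/well and dosed the next day at 10 µM against a DMSO control. After 72 h cells were TCA-fixed, SRB-stained and the dye solubilized in Tris-HCl, then OD was read. Triplicates were averaged, and % inhibition = (1 − treated/control OD) × 100.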

[2] = target: T1, Retinoic acid receptor RXR-gamma (Mus musculus, UniProt P28705); assay: Transcriptional activation in CV-1 cells expressing Retinoid X receptor RXR gamma; assay type: functional, cell-based
T1 sequence (P28705 whole entry): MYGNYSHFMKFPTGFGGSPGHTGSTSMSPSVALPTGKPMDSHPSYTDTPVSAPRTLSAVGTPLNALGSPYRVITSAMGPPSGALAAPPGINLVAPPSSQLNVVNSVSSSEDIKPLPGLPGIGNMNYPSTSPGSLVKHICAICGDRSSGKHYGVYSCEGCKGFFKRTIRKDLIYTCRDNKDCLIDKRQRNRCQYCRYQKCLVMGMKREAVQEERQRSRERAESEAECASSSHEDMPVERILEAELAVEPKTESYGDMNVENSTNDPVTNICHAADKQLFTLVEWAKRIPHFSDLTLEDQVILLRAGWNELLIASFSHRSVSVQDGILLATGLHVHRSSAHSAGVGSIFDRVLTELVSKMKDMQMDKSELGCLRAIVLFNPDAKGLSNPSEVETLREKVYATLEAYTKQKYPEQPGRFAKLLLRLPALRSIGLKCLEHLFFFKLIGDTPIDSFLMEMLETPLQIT
How it was run: (§2)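 CV-1 cells were cotransfected with a human RAR or mouse RXR subtype vector, βRARE-tk-CAT reporter and β-gal internal control. Retinoids were applied at 10^-10–10^-5 M (0.1% DMSO) for 24 h, then CAT/β-gal was measured by ELISA. Potency is the concentration giving half of the agent's own maximal activity. Triplicates were run in at least two experiments.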

[3] = tested on: SK-OV-3; assay: Percent of growth inhibition of Cell line SKOV-3(Ovarian) by the compound; assay type: functional, Homo sapiens; how it was run: as §1
[4] = Transcriptional activation in CV-1 cells expressing Retinoid X receptor RXR alpha; assay type: functional, cell-based; how it was run: as §2
[5] = target: T2, Retinoic acid receptor RXR-gamma (Mus musculus) (UniProt P28705); assay: Percent transcriptional activation relative to 9-cis RA in CV-1 cells expressing Retinoid X receptor RXR gamma; assay type: functional, cell-based
T2 sequence (whole entry): T1 sequence (P28705 whole entry)
How it was run: (§3)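 CV-1 cells were transiently cotransfected with a human RARα/β/γ or mouse RXRα/β/γ expression vector (100 ng), βRARE-tk-CAT reporter (500 ng) and β-gal control (100 ng). Retinoids (10^-10–10^-5 M, 0.1% DMSO) were added 16–18 h later for 24 h, and CAT and β-gal were read by ELISA. Efficacy = maximal activity ÷ 9-cis-RA maximal activity. Triplicates were run in at least two experiments.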

[6] = tested on: SCC-2; assay: Percent of growth inhibition of Cell line SCC-2(Head and Neck) by the compound; assay type: functional, Homo sapiens; how it was run: as §1
[7] = tested on: CC-1; assay: Percent inhibition of CC-1 cervical cell proliferation; assay type: functional, Homo sapiens; how it was run: as §1
[8] = tested on: Caov-3 cell line; assay: Percent of growth inhibition of Cell line Caov-3(Ovarian) by the compound; assay type: functional, Homo sapiens; how it was run: as §1
[9] = target: T3, Retinoic acid receptor beta (Homo sapiens, UniProt P10826); assay: Transcriptional activation in CV-1 cells expressing Retinoic acid receptor RAR beta; assay type: functional, cell-based; how it was run: as §2
T3 sequence (P10826 whole entry): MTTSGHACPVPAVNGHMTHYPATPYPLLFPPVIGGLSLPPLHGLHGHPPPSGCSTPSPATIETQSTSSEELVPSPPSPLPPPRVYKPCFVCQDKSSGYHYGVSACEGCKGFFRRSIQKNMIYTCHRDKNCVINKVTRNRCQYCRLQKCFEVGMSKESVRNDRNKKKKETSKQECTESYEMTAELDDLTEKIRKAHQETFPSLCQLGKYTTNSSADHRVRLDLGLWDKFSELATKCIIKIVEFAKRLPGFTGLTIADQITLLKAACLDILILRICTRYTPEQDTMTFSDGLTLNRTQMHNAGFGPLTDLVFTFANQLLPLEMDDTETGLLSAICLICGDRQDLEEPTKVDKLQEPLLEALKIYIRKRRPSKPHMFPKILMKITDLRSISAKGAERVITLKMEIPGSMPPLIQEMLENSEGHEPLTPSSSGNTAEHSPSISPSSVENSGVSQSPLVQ

[10] = target: T4, Retinoic acid receptor RXR-beta (Mus musculus) (UniProt P28704); assay: Percent transcriptional activation relative to 9-cis RA in CV-1 cells expressing Retinoid X receptor RXR beta; assay type: functional, cell-based; how it was run: as §3
T4 sequence (whole entry): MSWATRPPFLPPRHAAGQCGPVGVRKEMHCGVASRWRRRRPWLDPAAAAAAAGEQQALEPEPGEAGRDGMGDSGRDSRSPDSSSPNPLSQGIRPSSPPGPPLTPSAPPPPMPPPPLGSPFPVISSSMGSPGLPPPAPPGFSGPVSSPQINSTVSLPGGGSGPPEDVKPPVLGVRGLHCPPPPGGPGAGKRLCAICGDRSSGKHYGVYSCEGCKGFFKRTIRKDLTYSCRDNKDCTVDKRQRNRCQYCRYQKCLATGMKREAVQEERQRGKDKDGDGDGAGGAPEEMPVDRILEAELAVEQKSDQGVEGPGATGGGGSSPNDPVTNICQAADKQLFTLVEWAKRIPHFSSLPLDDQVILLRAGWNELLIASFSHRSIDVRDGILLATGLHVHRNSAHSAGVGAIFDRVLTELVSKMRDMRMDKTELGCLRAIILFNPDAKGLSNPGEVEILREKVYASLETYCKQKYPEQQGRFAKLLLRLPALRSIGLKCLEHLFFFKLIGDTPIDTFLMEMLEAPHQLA

[11] = Percent transcriptional activation relative to 9-cis RA in CV-1 cells expressing Retinoid X receptor RXR alpha; assay type: functional, Mus musculus; how it was run: as §3
[12] = tested on: SiHa; assay: Percent of growth inhibition of Cell line SiHa (Cervix) by the compound; assay type: functional, Homo sapiens; how it was run: as §1
[13] = target: T5, Retinoic acid receptor RXR-beta (Mus musculus, UniProt P28704); assay: Transcriptional activation in CV-1 cells expressing Retinoid X receptor RXR beta; assay type: functional, cell-based; how it was run: as §2
T5 sequence (P28704 whole entry): T4 sequence (whole entry)

[14] = tested on: SCC-38; assay: Percent of growth inhibition of Cell line SCC-38(Head and Neck) by the compound; assay type: functional, Homo sapiens; how it was run: as §1
[15] = The compound was evaluated for Tissue Transglutaminase induction
How it was run: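 HEL cells ((1–2) × 10^5/mL) were exposed to 10 µM retinoid for 48 h, washed in PBS and sonicated in Tris/NaCl/EDTA/PMSF buffer (pH 7.4). TGase was measured as Ca2+-dependent [14C]putrescine incorporation into N,N-dimethylcasein, counting acid-insoluble radioactivity, with Lowry protein. Efficacy is expressed relative to maximal t-RA activity.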

[16] = target: T6, Retinoic acid receptor alpha (Homo sapiens, UniProt P10276); assay: Transcriptional activation in CV-1 cells expressing human Retinoic acid receptor alpha; assay type: functional, cell-based; how it was run: as §2
T6 sequence (P10276 whole entry): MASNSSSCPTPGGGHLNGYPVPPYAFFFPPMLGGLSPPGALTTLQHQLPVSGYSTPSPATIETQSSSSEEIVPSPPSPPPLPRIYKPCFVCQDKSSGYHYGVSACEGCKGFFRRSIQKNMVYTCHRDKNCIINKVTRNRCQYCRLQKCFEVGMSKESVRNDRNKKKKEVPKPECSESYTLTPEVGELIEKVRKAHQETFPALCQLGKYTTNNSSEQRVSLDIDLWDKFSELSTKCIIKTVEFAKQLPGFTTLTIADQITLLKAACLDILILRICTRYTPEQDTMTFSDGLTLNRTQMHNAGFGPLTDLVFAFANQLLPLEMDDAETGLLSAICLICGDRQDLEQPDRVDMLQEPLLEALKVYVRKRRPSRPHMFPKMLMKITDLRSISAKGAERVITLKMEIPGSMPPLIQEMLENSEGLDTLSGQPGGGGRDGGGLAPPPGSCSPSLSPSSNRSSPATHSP

[17] = tested on: SW 962; assay: Percent of growth inhibition of Cell line SW962 (Vulvar) by the compound; assay type: functional, Homo sapiens; how it was run: as §1
[18] = Percent transcriptional activation relative to 9-cis RA in CV-1 cells expressing Retinoic acid receptor RAR gamma; assay type: functional, Homo sapiens; how it was run: as §3
[19] = target: T7, Retinoic acid receptor beta (Homo sapiens) (UniProt P10826); assay: Percent transcriptional activation relative to 9-cis RA in CV-1 cells expressing Retinoic acid receptor RAR beta; assay type: functional, cell-based; how it was run: as §3
T7 sequence (whole entry): T3 sequence (P10826 whole entry)

[20] = target: T8, Retinoic acid receptor alpha (Homo sapiens) (UniProt P10276); assay: Percent transcriptional activation relative to 9-cis RA in CV-1 cells expressing Retinoic acid receptor RAR alpha; assay type: functional, cell-based; how it was run: as §3
T8 sequence (whole entry): T6 sequence (P10276 whole entry)

[21] = Transcriptional activation in CV-1 cells expressing Retinoic acid receptor RAR gamma; assay type: functional, cell-based; conditions: Homo sapiens; how it was run: as §2
[22] = tested on: CC-1; assay: Percent of growth inhibition of Cell line CC-1(Cervix) by the compound; assay type: functional, Homo sapiens; how it was run: as §1

| SMILES | EC50 [2] [nM] | EC50 [4] [nM] | Efficacy [5] [%] | EC50 [9] [nM] | Efficacy [10] [%] | EC50 [13] [nM] | Induction [15] | EC50 [16] [nM] | Efficacy [19] [%] | Efficacy [20] [%] | Inhibition [1] [%] | Inhibition [3] [%] | Inhibition [6] [%] | Inhibition [7] [%] | Inhibition [8] [%] | Efficacy [11] [%] | Inhibition [12] [%] | Inhibition [14] [%] | Inhibition [17] [%] | Efficacy [18] [%] | further results |
| --- | --- | --- | --- | --- | --- | --- | --- | --- | --- | --- | --- | --- | --- | --- | --- | --- | --- | --- | --- | --- | --- |
| CC1=C(/C=C/C(C)=C\C=C\C(C)=C\C(=O)O)C(C)(C)CCC1 [ALITRETINOIN] |  |  |  |  |  |  |  |  |  |  | 35 | 27 | 25 |  | 25 |  | 25 | 24 | 30 |  | Inhibition [22]: 15% |
| C/C(=C/c1ccc(C(=O)O)cc1)c1ccc2c(c1)C(C)(C)CCC2(C)C |  |  |  |  |  |  |  |  |  |  | 30 | 20 |  |  | 15 |  |  |  | 20 |  |  |

Continued, in another order:

| EC50 [2] [nM] | EC50 [4] [nM] | Efficacy [5] [%] | EC50 [9] [nM] | Efficacy [10] [%] | EC50 [13] [nM] | Induction [15] | EC50 [16] [nM] | Efficacy [19] [%] | Efficacy [20] [%] | SMILES | Inhibition [1] [%] | Inhibition [3] [%] | Inhibition [6] [%] | Inhibition [7] [%] | Inhibition [8] [%] | Efficacy [11] [%] | Inhibition [12] [%] | Inhibition [14] [%] | Inhibition [17] [%] | Efficacy [18] [%] | further results |
| --- | --- | --- | --- | --- | --- | --- | --- | --- | --- | --- | --- | --- | --- | --- | --- | --- | --- | --- | --- | --- | --- |
| 27 | 12 | 47 | 41 | 45 | 47 | 49 | 217 | 71 | 59 | CCOC(=O)c1ccc(OC(=O)c2ccc3c(c2)C(C)(C)CCN3C(C)C)cc1 | 49 | 2 | 24 | 15 | 13 | 62 | 25 | 25 | 25 | 0 |  |
| 49 | 102 | 52 | 92 | 55 | 70 | 49 | 796 | 63 | 64 | CCOC(=O)c1ccc(OC(=O)c2cc3c(cc2C)N(C)CCC3(C)C)cc1 | 77 | 0 | 20 | 20 | 10 | 53 | 26 | 20 | 80 | 103 | EC50 [21]: 6 nM |
| 20 | 601 | 52 | 256 | 53 | 33 | 37 | 1130 | 64 | 45 | CCOC(=O)c1ccc(OC(=O)c2ccc3c(c2)C(C)(C)CCN3C)cc1 | 35 | 0 | 20 | 25 | 0 | 47 | 40 | 20 | 15 | 0 |  |
